According to ChEMBL document CHEMBL4152240, “Synthesis, cytotoxicity and structure-activity relationship of indolizinoquinolinedione derivatives as DNA topoisomerase IB catalytic inhibitors” (2018):
The source made the active and inactive calls. The calls are words filed in the database; no cut-off is given here.

What was measured:
[1] = tested on: Huh-7; experiment: Cytotoxicity against human HuH7 cells assessed as growth inhibition after 72 hrs by MTT assay; type: functional; conditions: Huh-7, 72 h
Summary of the method: (§1)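 Five-dose MTT growth assay, compounds predissolved in DMSO, 72 h exposure at 37 C. Cells kept in RPMI-1640 or DMEM, 37 C, 5% CO2, passage 3-6. MTT (1 mg/mL in PBS) added for 4 h, formazan dissolved in DMSO, OD 570 nm. GI50 (50% growth inhibition) by nonlinear regression. Means ± SD, at least three repeats.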

[2] = target: T1, Topoisomerase I (Bos taurus) (UniProt Q2HPH0); experiment: Inhibition of calf thymus TOP1-mediated relaxation of supercoiled pBR322 DNA at 25 uM after 30 mins by agarose gel electrophoresis relative to camptothecin
T1 sequence (whole entry): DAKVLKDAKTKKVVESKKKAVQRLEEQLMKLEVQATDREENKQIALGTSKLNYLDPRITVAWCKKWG
Summary of the method: (§2)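 0.5 µg supercoiled pBR322 in buffer (10 mM Tris-HCl pH 7.5, 50 mM KCl, 5 mM MgCl2, BSA, DTT) with 1 unit calf thymus TOP1, with or without compound (0.2-125 µM), 30 min at 37 C. Run on 0.8% agarose/TBE at 4.6 V/cm for 1.5 h, gel red stained. Activity graded in bands (e.g. +++ 81-120%). At least two independent repeats.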

[3] = tested on: CCRF-CEM; experiment: Cytotoxicity against human CCRF-CEM cells assessed as growth inhibition after 72 hrs by MTT assay; type: functional; summary of the method: as §1
[4] = tested on: A549; experiment: Cytotoxicity against human A549 cells assessed as growth inhibition after 72 hrs by MTT assay; type: functional; conditions: A549, 72 h; summary of the method: as §1
[5] = tested on: HCT-116; experiment: Cytotoxicity against human HCT116 cells assessed as growth inhibition after 72 hrs by MTT assay; type: functional; conditions: HCT-116, 72 h; summary of the method: as §1
[6] = tested on: DU-145; experiment: Cytotoxicity against human DU145 cells assessed as growth inhibition after 72 hrs by MTT assay; type: functional; conditions: DU-145, 72 h; summary of the method: as §1
[7] = tested on: DNA; experiment: Induction of unwinding effect of Escherichia coli relaxed pBR322 DNA at 1 to 9 uM preincubated with DNA for 10 mins followed by excess calf thymus TOP1 addition and measured after 30 mins by agarose gel electrophoresis; type: nucleic-acid assay
Summary of the method: (§3)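 Compound (1, 3, 9 µM) preincubated with pBR322 DNA, supercoiled or relaxed, at room temperature for 10 min. Excess TOP1 then added and incubated 30 min at 37 C. Stopped with SDS/proteinase K. Ethidium bromide (0.3-1.2 mg/L) as positive control. Run on 0.8% agarose in TBE at 4.6 V/cm for 1.5 h, stained with gel red, UV visualized.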

[8] = tested on: DNA; experiment: Induction of unwinding effect of Escherichia coli supercoiled pBR322 DNA at 1 to 9 uM preincubated with DNA for 10 mins followed by excess calf thymus TOP1 addition and measured after 30 mins by agarose gel electrophoresis; type: nucleic-acid assay; summary of the method: as §3
[9] = tested on: HCT-116; experiment: Induction of apoptosis in human HCT116 cells assessed as early apoptotic cells at 1 uM after 12 hrs by annexin V-FITC/propidium iodide staining-based flow cytometric method (reference value: 0.47 to 1.19%); type: functional
[10] = tested on: HCT-116; experiment: Induction of apoptosis in human HCT116 cells assessed as late apoptotic cells at 9 uM after 12 hrs by annexin V-FITC/propidium iodide staining-based flow cytometric method (reference value: 0.34 to 0.81%); type: functional
[11] = tested on: HCT-116; experiment: Induction of apoptosis in human HCT116 cells assessed as early apoptotic cells at 3 uM after 12 hrs by annexin V-FITC/propidium iodide staining-based flow cytometric method (reference value: 0.47 to 1.19%); type: functional
[12] = target: T1, Topoisomerase I (Bos taurus); experiment: Inhibition of calf thymus TOP1-mediated relaxation of supercoiled pBR322 DNA at 125 uM after 30 mins by agarose gel electrophoresis relative to control; summary of the method: as §2
[13] = tested on: HCT-116; experiment: Induction of apoptosis in human HCT116 cells assessed as late apoptotic cells at 1 uM after 12 hrs by annexin V-FITC/propidium iodide staining-based flow cytometric method (reference value: 0.34 to 0.81%); type: functional
[14] = tested on: HCT-116; experiment: Induction of apoptosis in human HCT116 cells assessed as viable cells at 3 uM after 12 hrs by annexin V-FITC/propidium iodide staining-based flow cytometric method (reference value: 97.60 to 98.95%); type: functional; conditions: HCT-116, 12 h, read-out: Activity
[15] = target: T1, Topoisomerase I (Bos taurus); experiment: Inhibition of calf thymus TOP1-mediated relaxation of supercoiled pBR322 DNA after 30 mins by agarose gel electrophoresis; summary of the method: as §2
[16] = tested on: HCT-116; experiment: Induction of apoptosis in human HCT116 cells assessed as early apoptotic cells at 9 uM after 12 hrs by annexin V-FITC/propidium iodide staining-based flow cytometric method (reference value: 0.47 to 1.19%); type: functional
[17] = tested on: HCT-116; experiment: Induction of apoptosis in human HCT116 cells assessed as viable cells at 1 uM after 12 hrs by annexin V-FITC/propidium iodide staining-based flow cytometric method (reference value: 97.60 to 98.95%); type: functional; conditions: HCT-116, 12 h, read-out: Activity
[18] = tested on: HCT-116; experiment: Induction of apoptosis in human HCT116 cells after 12 hrs by annexin V-FITC/propidium iodide staining-based flow cytometric method; type: functional, cell-based
[19] = tested on: HCT-116; experiment: Induction of apoptosis in human HCT116 cells assessed as late apoptotic cells at 3 uM after 12 hrs by annexin V-FITC/propidium iodide staining-based flow cytometric method (reference value: 0.34 to 0.81%); type: functional
[20] = tested on: HCT-116; experiment: Induction of apoptosis in human HCT116 cells assessed as viable cells at 9 uM after 12 hrs by annexin V-FITC/propidium iodide staining-based flow cytometric method (reference value: 97.60 to 98.95%); type: functional; conditions: HCT-116, 12 h, read-out: Activity

SMILES | GI50 [1] [nM] | inhibition [2] [%] | GI50 [3] [nM] | GI50 [4] [nM] | GI50 [5] [nM] | GI50 [6] [nM] | Activity [7] | Activity [8] | Activity [9] [%] | Activity [10] [%] | Activity [11] [%] | inhibition [12] [%] | Activity [13] [%] | viability at 3 µM [14] [%] | inhibition [15] | Activity [16] [%] | viability at 1 µM [17] [%] | Activity [18] | Activity [19] [%] | viability at 9 µM [20] [%]
O=C1c2nccnc2C(=O)c2c1c(C(=O)OCCN1CCOCC1)c1ccccn21 | 7330 | 41 to 80 | 1610 | 8520 | 13200 | 2550 | – | – | – | – | – | – | – | – | – | – | – | – | – | –
O=C1c2ncccc2C(=O)c2c1c(C(=O)OCCN1CCOCC1)c1ccccn21 | 14200 | > 121 | 70500 | 4520 | 11100 | 1200 | inactive | inactive | – | – | – | – | – | – | – | – | – | – | – | –
CN1CCN(CCOC(=O)c2c3c(n4cccc(F)c24)C(=O)c2ncccc2C3=O)CC1 | 110 | 41 to 80 | 450 | 52 | 44 | 29 | – | – | – | – | – | – | – | – | – | – | – | – | – | –
O=C1c2cccnc2C(=O)c2c1c(C(=O)OCCN1CCOCC1)c1c(F)cccn21 | 570 | < 40 | 1100 | 130 | 110 | 230 | – | – | – | – | – | – | – | – | – | – | – | – | – | –
CCOC(=O)c1c2c(n3ccc(NC(=O)CCN4CCCCC4)cc13)C(=O)c1ncccc1C2=O | 1150 | 81 to 120 | 110 | 2650 | 1430 | 3120 | inactive | inactive | – | – | – | – | – | – | – | – | – | – | – | –
O=C1c2cccnc2C(=O)c2c1c(C(=O)OCCCN1CCCC1)c1c(F)cccn21 | 110 | 41 to 80 | 510 | 80 | 29 | 92 | – | – | – | – | – | – | – | – | – | – | – | – | – | –
CN(C)CCOC(=O)c1c2c(n3cccc(F)c13)C(=O)c1ncccc1C2=O | 310 | 41 to 80 | 1090 | 27200 | 92 | 690 | – | – | – | – | – | – | – | – | – | – | – | – | – | –
CCOC(=O)c1c2c(n3ccccc13)C(=O)c1ncccc1C2=O | 850 | 81 to 120 | 680 | 160 | 330 | 93 | inactive | inactive | – | – | – | – | – | – | – | – | – | – | – | –
O=C1c2cccnc2C(=O)c2c1c(C(=O)OCCCN1CCCCC1)c1c(F)cccn21 | 120 | > 121 | 350 | 72 | 27 | 210 | inactive | inactive | 2.14 | 31.59 | 2.5 | 100 | 3.98 | 79 | Dose-dependent effect | 4.73 | 93.4 | Dose-dependent effect | 16.74 | 61.7
O=C1c2cnncc2C(=O)c2c1c(C(=O)OCCN1CCOCC1)c1ccccn21 | 2920 | 81 to 120 | 1350 | 860 | 3430 | 1220 | inactive | inactive | – | – | – | – | – | – | – | – | – | – | – | –
O=C1c2cccnc2C(=O)c2c1c(C(=O)OCCCN1CCCCC1)c1c(Cl)cccn21 | 1320 | 41 to 80 | 5350 | 890 | 5150 | 1730 | – | – | – | – | – | – | – | – | – | – | – | – | – | –
CCOC(=O)c1c2c(n3ccc(NC(=O)CCN(C)C)cc13)C(=O)c1ncccc1C2=O | 1650 | 41 to 80 | 290 | 19600 | 1750 | 2270 | – | – | – | – | – | – | – | – | – | – | – | – | – | –
O=C1c2cccnc2C(=O)c2c1c(C(=O)OCCN1CCCCC1)c1c(Cl)cccn21 | 170 | > 121 | 390 | 120 | 310 | 2520 | Active | Active | – | – | – | – | – | – | – | – | – | – | – | –
CN(C)CCCOC(=O)c1c2c(n3cccc(F)c13)C(=O)c1ncccc1C2=O | 80 | 81 to 120 | 370 | 18 | 66 | 25 | Active | Active | – | – | – | – | – | – | – | – | – | – | – | –
CCOC(=O)c1c2c(n3ccc(NC(=O)CCN4CCCC4)cc13)C(=O)c1ncccc1C2=O | 1800 | 41 to 80 | 540 | 29300 | 1900 | 700 | – | – | – | – | – | – | – | – | – | – | – | – | – | –
O=C1c2cccnc2C(=O)c2c1c(C(=O)OCCN1CCOCC1)c1c(Cl)cccn21 | 30300 | 41 to 80 | 61300 | 48600 | 28600 | 29500 | – | – | – | – | – | – | – | – | – | – | – | – | – | –
CCOC(=O)c1c2c(n3ccc(NC(=O)CCN4CCOCC4)cc13)C(=O)c1ncccc1C2=O | 340 | 81 to 120 | 600 | 9680 | 300 | 16400 | inactive | inactive | – | – | – | – | – | – | – | – | – | – | – | –
CN1CCN(CCCOC(=O)c2c3c(n4cccc(F)c24)C(=O)c2ncccc2C3=O)CC1 | 42 | 41 to 80 | 320 | 21 | 44 | 73 | – | – | – | – | – | – | – | – | – | – | – | – | – | –
O=C1c2cccnc2C(=O)c2c1c(C(=O)OCCCN1CCCC1)c1c(Cl)cccn21 | 12200 | < 40 | 85300 | 24500 | 38200 | 8320 | – | – | – | – | – | – | – | – | – | – | – | – | – | –
O=C1c2cccnc2C(=O)c2c1c(C(=O)OCCCN1CCOCC1)c1c(Cl)cccn21 | 28400 | < 40 | 68600 | 37500 | 19100 | 29100 | – | – | – | – | – | – | – | – | – | – | – | – | – | –
O=C1c2cccnc2C(=O)c2c1c(C(=O)OCCCN1CCOCC1)c1c(F)cccn21 | 130 | < 40 | 490 | 230 | 38 | 250 | – | – | – | – | – | – | – | – | – | – | – | – | – | –
O=C1c2cccnc2C(=O)c2c1c(C(=O)OCCN1CCCC1)c1c(Cl)cccn21 | 2250 | < 40 | 48200 | 5390 | 10200 | 1580 | – | – | – | – | – | – | – | – | – | – | – | – | – | –
O=C1c2cccnc2C(=O)c2c1c(C(=O)OCCN1CCCCC1)c1c(F)cccn21 | 59 | > 121 | 380 | 290 | 25 | 91 | inactive | inactive | 2.12 | 38.17 | 1.26 | 100 | 2.39 | 86.9 | Dose-dependent effect | 2.47 | 95.2 | Dose-dependent effect | 10.47 | 57.1
